Source: PubChem (The Scripps Research Institute Molecular Screening Center)
In the library only some 2.1% were active in any assay of this set; here they are far more common.
PKA-R1A act – PKA-R1A complex activation; P00514+P68181; PKA-R1A dissociation, Cy5-IP20 fluorescence polarization; scaled: DMSO 0%, 113 µM cGMP 100%; activation, % at 11.4 µM; actives 0.083% (n = 340,000); AID 504707;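 active = percent activation above the mean of all tested compounds plus 3 SD, cut at about 19% in these data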;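 also: higher means more PKAc released from R1A so a rise in polarization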
IMP-1 inh-1 – inhibitors of Pseudomonas aeruginosa IMP-1 metallo-beta-lactamase; purified IMP-1, nitrocefin hydrolysis, epi-absorbance fluorescence; inhibition, % at 5.6 µM; actives 0.45% (n = 290,000);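 active = inhibition above the mean plus 3 SD of all compounds in the same screening run, cut at about 4.5% in these data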
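System: Purified IMP-1 | Read-out basis: Percent enzyme inhibition | Controls: IMP-1 with DMSO as 0%, enzyme-free DMSO as 100% | Replicates: One well per compound | Doses: 5.6 µM nominal single concentration | Detection: Epi-absorbance fluorescence, 480 nm excitation, 530 nm emission | Incubation: 25 °C, 15 min preincubation, 25 min reaction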
MsrA inh – bovine MsrA inhibition; inhibition, % at 15.5 µM; actives 0.75% (n = 360,000); purified bovine MsrA, absorbance read-out; AID 651718; in the data active = inhibition above about 4.5%
PKA-R2B activ – PKA-R2B complex activation; P22694+P31323; PKA-R2B holoenzyme dissociation, Cy5-IP20 fluorescence polarization; R2B truncated from residue 108, S112A mutant; 0% DMSO only, 100% 113 µM cGMP; activation, % at 11.4 µM; actives 0.079% (n = 340,000);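 active = activation above a cutoff set at the mean over all compounds plus 3 SD, cut at about 18% in these data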;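 also: higher means more holoenzyme dissociation and a rise in polarization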
Target sequence (P31323 whole entry, looked up, other chains not shown, the tested form may be a part): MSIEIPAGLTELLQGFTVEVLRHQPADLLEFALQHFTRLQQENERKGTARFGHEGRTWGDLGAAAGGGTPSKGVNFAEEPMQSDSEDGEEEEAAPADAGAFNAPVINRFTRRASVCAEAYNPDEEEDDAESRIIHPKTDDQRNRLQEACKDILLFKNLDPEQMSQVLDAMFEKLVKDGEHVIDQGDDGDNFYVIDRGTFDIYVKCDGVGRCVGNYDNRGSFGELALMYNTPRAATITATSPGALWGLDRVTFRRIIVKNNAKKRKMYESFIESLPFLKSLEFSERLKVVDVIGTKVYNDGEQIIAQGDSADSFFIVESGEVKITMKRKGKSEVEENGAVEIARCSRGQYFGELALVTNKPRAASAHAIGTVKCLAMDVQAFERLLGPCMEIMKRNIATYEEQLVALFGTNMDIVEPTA
MsrA act – activators of bovine methionine sulfoxide reductase A; purified bovine MsrA, absorbance read-out; activation, % at 10.6 µM; actives 0.3% (n = 360,000); AID 602163; in the data active = activation above about 7.5%
VIM-2 inhibitor – blocks Pseudomonas aeruginosa VIM-2 metallo-beta-lactamase; purified VIM-2, nitrocefin hydrolysis, epi-absorbance fluorescence; inhibition, % at 5.6 µM; actives 0.89% (n = 290,000); AID 1527;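 active = inhibition above the mean of all tested compounds plus 3 SD, cutoff set per screening run, cut at about 7.5% in these data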;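 also: red hydrolysis product quenches plate fluorescence so inhibitors raise well fluorescence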
IMP-1 inh-2 – IMP-1 inhibition, counter-screen for VIM-2 inhibitors; 1,300 tested, under 10 active; purified IMP-1, nitrocefin hydrolysis, epi-absorbance fluorescence; shares compounds with VIM-2 inhibitor; inhibition, % at 5.6 µM; call rule not given here
VIM-2 FRET ctr – counter-screen for VIM-2 inhibitors: epi-absorbance artifacts via FRET | shares compounds with VIM-2 inhibitor | purified VIM-2, CCF2 FRET substrate hydrolysis | inhibition, % at 5.6 µM | actives 23% (n = 1,300) | AID 1857;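 active = inhibition above the mean of all tested compounds plus 3 SD, cut at about 19% in these data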
TEM-1 counter – TEM-1 inhibition, counter-screen for VIM-2 inhibitors. inhibition, % at 5.6 µM. actives 3% (n = 1,300). shares compounds with VIM-2 inhibitor. Purified TEM-1, nitrocefin hydrolysis, epi-absorbance fluorescence;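 active = inhibition above that campaign's mean inhibition plus 3 SD, cut at about 0.46% in these data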
Target sequence (P62593 whole entry, looked up): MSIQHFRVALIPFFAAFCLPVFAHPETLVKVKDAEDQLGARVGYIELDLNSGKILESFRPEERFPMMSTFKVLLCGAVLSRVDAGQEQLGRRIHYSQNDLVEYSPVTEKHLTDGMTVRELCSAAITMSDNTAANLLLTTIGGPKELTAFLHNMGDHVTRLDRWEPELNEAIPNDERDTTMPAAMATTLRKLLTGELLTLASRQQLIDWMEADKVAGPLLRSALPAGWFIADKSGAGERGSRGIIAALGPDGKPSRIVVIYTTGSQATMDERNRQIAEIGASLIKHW
VIM-2 confirm 2 – confirmation of P. aeruginosa VIM-2 metallo-beta-lactamase inhibitors; shares compounds with VIM-2 inhibitor; purified VIM-2, nitrocefin hydrolysis, epi-absorbance; inhibition, % at 5.6 µM; actives 96% (n = 1,300);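 active = inhibition of the VIM-2 beta-lactamase enzyme above about 11% from the earlier first-round screen, limit read from the data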
Each line names hits and unclear results; the compound was inactive in the other large screens (follow-up assays come after a bar, where shown).

C/C(Cl)=C\Cn1c(NCCCn2ccnc2)nc2c1c(=O)n(C)c(=O)n2C	VIM-2 inhibitor 31 | IMP-1 inh-2 inactive | VIM-2 FRET ctr inactive | TEM-1 counter inactive | VIM-2 confirm 2 49
CC(C)NC(=O)CNc1ccc(C(F)(F)F)cc1[N+](=O)[O-]	none
CN1CCN(CCCn2cnc3c(=O)oc4ccccc4c32)CC1	VIM-2 inhibitor 21 | IMP-1 inh-2 inactive | VIM-2 FRET ctr inactive | TEM-1 counter inactive | VIM-2 confirm 2 40
CN1CCN(Cc2cc(=O)oc3cc4c(cc23)CCC4)CC1	VIM-2 inhibitor 18 | IMP-1 inh-2 inactive | VIM-2 FRET ctr inactive | TEM-1 counter inactive | VIM-2 confirm 2 30
COc1ccc(/C=C2\SC(=O)N(CC(=O)Nc3ccccc3O)C2=O)cc1OC	none
O=C1c2cccc3cccc(c23)C(=O)N1c1nncs1	VIM-2 inhibitor 13 | IMP-1 inh-2 inactive | VIM-2 FRET ctr inactive | TEM-1 counter inactive | VIM-2 confirm 2 24
Nc1nc2c(-c3ccc([N+](=O)[O-])cc3)nnn2c2ccccc12	none (no result: PKA-R1A act, IMP-1 inh-1, PKA-R2B activ, MsrA act, VIM-2 inhibitor)
CC1CCCCC1NC(=O)CN1C(=O)NC(C)(c2cc(F)ccc2F)C1=O (stereo unspecified)	none (no result: IMP-1 inh-1, VIM-2 inhibitor)
CCCN(CCC)CCCNC(=O)c1cc2c(=O)n(C)c3ccccc3c2n1C	VIM-2 inhibitor 26 | IMP-1 inh-2 inactive | VIM-2 FRET ctr inactive | TEM-1 counter inactive | VIM-2 confirm 2 30
CC(=O)Nc1ccc(S(=O)(=O)NCCC(=O)OCc2csc(CC(=O)Nc3ccccc3C)n2)cc1	none (no result: IMP-1 inh-1, VIM-2 inhibitor)
CC1CN(S(=O)(=O)c2cccc(C(=O)OCc3cc(=O)oc4cc(O)ccc34)c2)CC(C)O1 (stereo unspecified)	none
Cc1n[nH]c(C)c1N1C(=O)c2cccc3c(Br)ccc(c23)C1=O	VIM-2 inhibitor 29 | IMP-1 inh-2 inactive | VIM-2 FRET ctr inactive | TEM-1 counter inactive | VIM-2 confirm 2 33
CN(C)CCCNc1nc(N)c([N+](=O)[O-])c(NCCO)n1	none
CCc1cc(=O)oc2cc(C)cc(OCC(=O)NCCCN3CCOCC3)c12	VIM-2 inhibitor 14 | IMP-1 inh-2 inactive | VIM-2 FRET ctr inactive | TEM-1 counter inactive | VIM-2 confirm 2 22
CCN1C(=O)c2cccc3c(S(=O)(=O)N4CCNCC4)ccc1c23	none (no result: IMP-1 inh-1, VIM-2 inhibitor)
CCCc1[nH][nH]c(=O)c1C(c1ccc(Cl)cc1)C(C#N)C#N (stereo unspecified)	VIM-2 inhibitor 12 | IMP-1 inh-2 inactive | VIM-2 FRET ctr inactive | TEM-1 counter inactive | VIM-2 confirm 2 inactive
N#CC(C#N)=C1CCCc2sccc21	none (no result: IMP-1 inh-1, VIM-2 inhibitor)
COC(=O)c1c(NC(=O)c2ccco2)sc2c1CC(C)(C)NC2(C)C	VIM-2 inhibitor 13 | IMP-1 inh-2 inactive | VIM-2 FRET ctr inactive | TEM-1 counter inactive | VIM-2 confirm 2 17
CC1(c2nc3ccccc3[nH]2)c2ccccc2C(=O)N1Cc1ccccc1 (stereo unspecified)	none (no result: PKA-R1A act, IMP-1 inh-1, PKA-R2B activ, VIM-2 inhibitor)
CCN1CCN(Cc2cc(=O)oc3cc4c(cc23)CCC4)CC1	VIM-2 inhibitor 13 | IMP-1 inh-2 inactive | VIM-2 FRET ctr inactive | TEM-1 counter inactive | VIM-2 confirm 2 31
CCc1nnc(NC(=O)CCS(=O)(=O)c2ccc(C)cc2)s1	none (no result: IMP-1 inh-1, VIM-2 inhibitor)
CCOC(=O)c1c(C)[nH]c(C(=O)N/N=C/c2ccc(Br)cc2)c1C	none
CCn1nc(C(=O)OCC(=O)NC(C)C)c2ccccc2c1=O	none
CCOC(=O)c1cc(-c2ccc(/C=C3/C(=O)NC(=O)C(C#N)=C3C)o2)ccc1Cl	none
Oc1ccc(C=Nc2ccc3ncccc3c2)c(O)c1	none (no result: PKA-R1A act, MsrA inh, PKA-R2B activ, MsrA act)
CN(C)c1cccc(C(=O)OCc2cc(=O)oc3cc(O)ccc23)c1	VIM-2 inhibitor 32 | IMP-1 inh-2 inactive | VIM-2 FRET ctr 34 | TEM-1 counter inactive | VIM-2 confirm 2 27
Cn1c(=O)c2c(SCc3cccnc3)nc(C3CC3)nc2n(C)c1=O	VIM-2 inhibitor 29 | IMP-1 inh-2 inactive | VIM-2 FRET ctr inactive | TEM-1 counter inactive | VIM-2 confirm 2 49
Cc1n[nH]c(C)c1N1C(=O)c2cccc3cc(Br)cc(c23)C1=O	VIM-2 inhibitor 15 | IMP-1 inh-2 inactive | VIM-2 FRET ctr inactive | TEM-1 counter inactive | VIM-2 confirm 2 26
CCN(CC)CCNC(=O)c1cc2c(=O)n(C)c3ccccc3c2n1C	VIM-2 inhibitor 20 | IMP-1 inh-2 inactive | VIM-2 FRET ctr inactive | TEM-1 counter inactive | VIM-2 confirm 2 31
COCC(C)NC(C(=O)Nc1cccc(C(C)=O)c1)c1ccccc1 (stereo unspecified)	none
CCOc1cc(CN2CCC(N3CCC(C(=O)NC4CC4)CC3)CC2)ccc1O	none (no result: IMP-1 inh-1, VIM-2 inhibitor)
Cc1c(C)c2ccc(OCC(=O)Nc3cccnc3)c(C)c2oc1=O	VIM-2 inhibitor 12 | IMP-1 inh-2 inactive | VIM-2 FRET ctr inactive | TEM-1 counter inactive | VIM-2 confirm 2 21
C/C(Cl)=C/Cn1c(NCCCn2ccnc2)nc2c1c(=O)[nH]c(=O)n2C	VIM-2 inhibitor 22 | IMP-1 inh-2 inactive | VIM-2 FRET ctr inactive | TEM-1 counter inactive | VIM-2 confirm 2 45
CNC(=S)Nc1cccc(-c2cnc3ccccc3n2)c1	VIM-2 inhibitor 14 | IMP-1 inh-2 inactive | VIM-2 FRET ctr inactive | TEM-1 counter inactive | VIM-2 confirm 2 9.1
COc1ccc(C=CC(=O)c2ccc3cc(OC)c(OC)cc3c2)cc1OC	none (no result: IMP-1 inh-1, VIM-2 inhibitor)
CCCCN(CC)CCNC(=O)c1cc2c(C)nc3ccccc3c2o1	VIM-2 inhibitor 14 | IMP-1 inh-2 inactive | VIM-2 FRET ctr inactive | TEM-1 counter inactive | VIM-2 confirm 2 17
CNC(=O)CSc1nnc(NC(=O)C2CC(=O)N(c3ccccc3OC)C2)s1 (stereo unspecified)	VIM-2 inhibitor 33 | IMP-1 inh-2 inactive | VIM-2 FRET ctr inactive | TEM-1 counter inactive | VIM-2 confirm 2 inactive
COc1cc(F)ccc1-c1csc(C(C)(NC(C)=O)c2ccccc2)n1 (stereo unspecified)	none (no result: PKA-R1A act, IMP-1 inh-1, PKA-R2B activ, VIM-2 inhibitor)
Cc1nnc(N2C(=O)c3cccc4c([N+](=O)[O-])ccc(c34)C2=O)s1	none
O=C(N/N=C/c1cn(-c2ccccc2)nc1-c1cccnc1)c1ccccc1	none
CCN(CC)CCCNC(=O)c1cc2c(=O)n(C)c3ccccc3c2n1C	VIM-2 inhibitor 22 | IMP-1 inh-2 inactive | VIM-2 FRET ctr inactive | TEM-1 counter inactive | VIM-2 confirm 2 30
